The test system of series [1] is Canis familiaris. Briefly: Toxicity in dog assessed as unbound Cmax in brain required to show convulsions at 15 mg/kg, po administered as single dose using spray dried dispersion formulation. It is filed as organism-based, Canis lupus familiaris. As to conditions: in vivo; call rule not given here.
A short description of series [2]: Selectivity ratio of EC50 for human muscarinic acetylcholine receptor M5 expressed in CHO cells to EC50 for human muscarinic acetylcholine receptor M1 expressed in CHO cells. The class given is ADME, cell-based.
The subject of series [3] is Canis familiaris. Briefly: Cholinergic toxicity in dog assessed as emesis at 5 mg/kg, po administered as single dose using spray dried dispersion formulation after 1 to 4 hrs. It is filed as organism-based, Canis lupus familiaris. The following applies: in vivo. The gist of the method: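 Dog single oral dose escalation: 1/sex at 5 mg/kg for each formulation; 1 female at 15 mg/kg. Spray-dried dispersion: 23% drug loading with 0.5% methylcellulose and 100 mM citrate buffer. Clinical signs timed in approximate hours postdose; unbound plasma Cmax.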

Series [4] addresses T1, Muscarinic acetylcholine receptor M1 (Homo sapiens, UniProt P11229).
T1 sequence (P11229 whole entry): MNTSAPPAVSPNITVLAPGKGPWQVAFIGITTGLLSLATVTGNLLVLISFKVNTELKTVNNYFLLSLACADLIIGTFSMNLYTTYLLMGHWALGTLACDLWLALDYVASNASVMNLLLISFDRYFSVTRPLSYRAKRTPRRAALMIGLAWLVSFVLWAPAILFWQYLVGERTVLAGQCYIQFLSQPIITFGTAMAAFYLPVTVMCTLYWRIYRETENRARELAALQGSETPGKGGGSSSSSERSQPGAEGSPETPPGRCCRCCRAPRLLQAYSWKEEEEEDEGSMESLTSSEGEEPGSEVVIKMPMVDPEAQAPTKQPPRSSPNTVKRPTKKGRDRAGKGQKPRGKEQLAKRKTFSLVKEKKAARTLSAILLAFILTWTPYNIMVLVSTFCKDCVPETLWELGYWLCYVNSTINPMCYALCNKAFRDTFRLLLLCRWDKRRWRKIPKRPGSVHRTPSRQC
Briefly: Activity at human muscarinic acetylcholine receptor M1 expressed in CHO cells assessed as increase in calcium mobilization incubated for 10 mins by Fluo-8-AM dye based FLIPR assay. It is filed as cell-based.

In series [5] the test system is Plasma. Briefly: Unbound plasma concentration in amphetamine-induced hyperlocomotion C57BL/6 mouse at 3.2 mg/kg, sc measured after 1 hr by LC-MS/MS analysis. The following applies: in vivo. The class given is ADME, organism-based. The gist of the method: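 Satellite group of C57BL/6 mice from the amphetamine-stimulated locomotor study, N = 2/dose at 0.32, 1 and 3.2 mg/kg. Dosed sc as a solution in 10/90 Cremophor/water. Unbound plasma and brain concentrations measured at T = 1 h.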

For series [6], the system named is Brain. Put plainly: Unbound brain concentration in scopolamine-induced memory impairment Wistar rat model at 0.32 mg/kg, sc measured after 1.25 hrs by LC-MS/MS analysis. It is filed as ADME, organism-based. As to conditions: in vivo.
Series [7] deals with T1, Muscarinic acetylcholine receptor M1. Briefly: Agonist activity at human muscarinic acetylcholine receptor M1 expressed in CHO cells at 30 uM by beta-arrestin recruitment assay relative to acetylcholine. It is filed as cell-based.
The target is the same in series [8]. Put plainly: Positive allosteric modulation of human muscarinic acetylcholine receptor M1 expressed in CHO cells assessed as increase in acetylcholine-induced calcium mobilization preincubated for 10 mins followed by acetylcholine addition by Fluo-8-AM dye based FLIPR assay. The class given is ADME, cell-based. The gist of the method: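 M1 potentiation (PAM) format: calcium mobilization read on a FLIPR plate reader with an EC20 concentration of ACh present. EC50 is the geometric mean of at least three experiments.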
In general terms: A change in cytosolic calcium serves as a functional read-out for many receptors and channels.

For series [9] the target is unchanged. Briefly: Activity at human muscarinic acetylcholine receptor M1 expressed in CHO cells by beta-arrestin recruitment assay. It is filed as cell-based. On the technique in general: Arrestin recruitment assays detect the binding of arrestin to an activated receptor.
Series [10] has the same target. Put plainly: Ratio of intrinsic activity at human muscarinic acetylcholine receptor M1 expressed in CHO cells by beta-arrestin recruitment assay to intrinsic activity at human muscarinic acetylcholine receptor M1 expressed in CHO cells assessed as increase in calcium mobilization. It is filed as ADME, cell-based.
Series [11] has as its target T2, Muscarinic acetylcholine receptor M1 (Rattus norvegicus, UniProt P08482).
T2 sequence (P08482 whole entry): T1 sequence (P11229 whole entry) with A5V, T254S, P309S, R320K, A337G, I413V
Briefly: Positive allosteric modulation of muscarinic acetylcholine receptor M1 in Sprague-Dawley rat brain hippocampal slices assessed as increase in carbachol-induced firing rate at CA1 pyramidal neurons at 3 uM after 10 mins in presence of M1 antagonist VU0255035 by electrophysiology method. The gist of the method:
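Hippocampal CA1 spike-rate assay in PAM mode (EC20 carbachol) with a reportedly M1-selective muscarinic antagonist added to the slices.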

In series [12] the target is T2, Muscarinic acetylcholine receptor M1. Put plainly: Agonist activity at muscarinic acetylcholine receptor M1 in Sprague-Dawley rat brain hippocampal slices assessed as increase in firing rate at CA1 pyramidal neurons after 10 mins by electrophysiology method. The gist of the method: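 Rat hippocampal slices; spontaneous action potentials recorded from CA1 pyramidal neurons, read as spike rate. Agonist mode has no carbachol; PAM mode uses an EC20 level of carbachol. Top concentration tested was 3 μM.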

Series [13] concerns Rattus norvegicus. Briefly: Unbound AUC (0 to 24 hrs) in rat plasma at 5 mg/kg, po administered as single dose. The class given is ADME, organism-based. The following applies: in vivo. The gist of the method: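 Rats (3/sex/dose) dosed orally once, 1 or 5 mg/kg as a 0.5% methylcellulose suspension.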
The nature of series [14]: Ratio of AUC in rat brain to plasma at 2 mg/kg, po or 0.5 mg/kg, iv administered as single bolus dose. The class given is ADME, organism-based. As to conditions: read-out: Ratio AUC. The essentials:
(§1)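 Brain/plasma ratio computed from AUC of total drug in brain and total drug in plasma.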

Series [15] concerns Rattus norvegicus. Put plainly: Toxicity in rat assessed as unbound Cmax in brain required to show convulsions at 45 mg/kg, po administered as single dose. It is filed as organism-based. The following applies: in vivo.
Series [16] can be described thus: Thermodynamic solubility of the compound in FeSSIF at pH 6.3. The following applies: read-out: Therm_solubility.
Series [17] is described as follows: Ratio of AUC in iv or po dosed mouse brain to plasma. It is filed as ADME, organism-based. As to conditions: read-out: Ratio AUC. The gist of the method:
as §1

Series [18] is described as follows: Unbound plasma concentration in rat at 2 mg/kg, po or 0.5 mg/kg, iv administered as single bolus dose. The class given is ADME, organism-based. The gist of the method:
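Rat PK: IV bolus given as a solution, 0.5 mg/kg in 20% HPBCD; oral dose given as a suspension, 2 mg/kg in 0.5% methylcellulose. Fraction unbound in plasma determined.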

Series [19] has as its system Rattus norvegicus. Briefly: Toxicity in rat assessed as unbound Cmax in plasma required to show convulsions at 45 mg/kg, po administered as single dose. It is filed as organism-based. The following applies: in vivo.
A short description of series [20]: Unbound plasma concentration in dog at 0.5 mg/kg, po or 0.1 mg/kg, iv administered as single bolus dose. The class given is ADME, organism-based, Canis lupus familiaris. The gist of the method:
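Dog PK: IV bolus given as a solution, 0.1 mg/kg in 20% HPBCD; oral dose given as a suspension, 0.5 mg/kg in 0.5% methylcellulose. Fraction unbound in plasma determined.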

The record followed here is ChEMBL document CHEMBL4017487, “Design and Synthesis of γ- and δ-Lactam M1 Positive Allosteric Modulators (PAMs): Convulsion and Cholinergic Toxicity of an M1-Selective PAM with Weak Agonist Activity” (J Med Chem, 2017).

One may read the EC50 as the concentration that produces a half-maximal response. For orientation: fraction unbound means the share of the substance not bound to proteins or other matrix. Read a low fraction unbound as little free substance.

Changes are numbered by the printed parent chain. ≈ marks a conversion by molar mass, not a printed value.

Consider `Cc1cc2c(cc1Cc1ccc(-c3cocn3)cc1)C(=O)N([C@H]1CCOC[C@@H]1O)C2`, for which the results for the fCmax in series [1], in series [15] and in series [19] were 320 nM, 440 nM and 2310 nM, respectively. In series [2], the “Ratio EC50” value is on record as above 200. For the same compound, the Activity entry is on record as “Toxic” in series [3], 50% in series [7], “Not Active” in [11] and “Not Active” in series [12]. For the same compound, the results for the Kb in [4] and in [9] were 3 µM and 8 µM, respectively. Also, the “Cp(f)” value in series [5] is recorded as 130 nM. The “Drug uptake(free)” value in [6] was 3.4 nM. In addition, in series [8], the half-maximal effective concentration (EC50) is 0.047 µM. The Ratio in [10] is on record as 1.4. Also, the fAUC in [13] came out at 4.927 µM·h. The figures for the Kp in series [14] and in [17] were 0.2 and 0.1, respectively. Moreover, the solubility thermodynamic in series [16] was found to be 39.7 µg/mL (≈ 98.2 µM). The fraction unbound in [18] was 0.035; in [20] it was 0.059.
